How the values were obtained:
[1] = melting temperature; fluorescence melt of hairpins on a sequencing array, two-state fit, raised by 9.35 °C to match UV melts; settings: sodium 0.088 M
Summary of the method: (§1)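 Cy3 signals were normalised both to pre-quench Cy3 and to control constructs. They came from library hairpins carrying annealed Cy3 and quencher oligos on a sequenced MiSeq flow cell, imaged in 50 mM Na-HEPES pH 8.0, 25 mM NaCl, in 2.5 °C steps up to 60 °C. Bootstrapped two-state fits gave melting temperature and folding enthalpy, and four replicates were combined by inverse variance. Fitted temperatures were then raised by 9.35 °C to match UV melts.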

[2] = folding enthalpy; higher = less favourable; fluorescence melt of hairpins on a sequencing array, two-state fit; settings: sodium 0.088 M
Summary of the method: as §1

Sequence	Tm [1] [°C]	folding enthalpy [2] [kcal/mol]
GCCGGCGAAAGCCAGGGC ((((((....)))..)))	63.1	-18.7
GCCGGCGAAAGCCATGGC ((((((....)))..)))	56.1	-19.9
GCCGGCGAAAGCCCCGGC ((((((....)))..)))	55.2	-18.3
GCCGGCGCGAAAGCGGGC (((..(((....))))))	63	-14.4
GCCGGGCGAAAGCAAGGC (((..((....))..)))	68.5	-34
GCCGGGCGAAAGCACAGC ((.(.((....)).).))	53.8	-16.9
GCCGGGCGAAAGCACCGC ((.(.((....)).).))	49	-14.1
GCCGGGCGAAAGCGCTGC ((.(.((....)).).))	43	-20.3
GCCGGGCGAAAGCTCAGC ((.(.((....)).).))	44.4	-16.9
GCCGGGGGAAACCTCGGC ((((.((....)).))))	66.7	-37.9
GCCGGTGGAAACACCAGC ((.((((....)))).))	48.4	-21.5
GCCGGTGGAAACACTGGC (((.(((....))).)))	60	-41.5
GCCGTAGAAATACGGC ((((((....))))))	64	-42.4
GCCGTAGGAAACTATGGC (((.(((....))).)))	51.3	-34
GCCGTCCCGAAAGGGGGC (((..(((....))))))	49.4	-17
GCCGTCGAAAGACGTGGC ((((((....)))..)))	58.8	-14.1
GCCGTCGAAAGACTAGGC ((((((....)))..)))	52.8	-35.5
GCCGTCGGAAACGACGAC (.(((((....))))).)	54.8	-13.3
GCCGTCGGAAACGGTGGC (((..((....))..)))	51.3	-22
GCCGTGCGAAAGCAAAGC ((..(((....)))..))	40.4	-9.19
GCCGTGCGAAAGCGCAGC ((.(.((....)).).))	49.1	-13
GCCGTGCGAAAGCTGGGC (((..((....))..)))	59.5	-19.9
GCCGTGGCGAAAGCCGGC (((..(((....))))))	62.8	-21.4

Sequence	Tm [1] [°C]	folding enthalpy [2] [kcal/mol]
GCCGTGGGAAACCACAGC ((.((((....)))).))	49.4	-18.6
GCCGTTCGAAAGAAGGC (((.(((....))))))	50.4	-30.4
GCCGTTGGAAACGACGGC (((((.(....).)))))	66.1	-38
GCCTAACGAAAGTTCGGC (((.(((....))).)))	52.4	-34.8
GCCTAAGGAAACCTAGGC (((((.(....).)))))	44.9	-39.3
GCCTAAGGAAACTCAGGC ((((.((....)).))))	35.6	-31.3
GCCTACCGAAAGGTTGGC (((.(((....))).)))	62.5	-35.4
GCCTACGAAAGTAACGGC ((((((....)))..)))	44	-26.5
GCCTACGAAAGTAAGGC ((((((....))).)))	56.9	-31.3
GCCTACGAAAGTAGGGGC ((((((....)))..)))	61.3	-14.4
GCCTACGAAAGTATGGC ((((((....))).)))	52.3	-24.6
GCCTACTCGAAAGAGGGC (((..(((....))))))	44.1	-26.4
GCCTAGCGAAAGCAACGC ((.(.((....)).).))	23.8	-8.35
GCCTAGCGAAAGCGGGGC (((..((....))..)))	65.9	-22.3
GCCTAGCGAAAGCGTGGC (((..((....))..)))	64.5	-30.2
GCCTAGCGAAAGCTACGC ((.((((....)))).))	41.8	-19
GCCTAGCGAAAGCTCGGC (((.(((....))).)))	56.8	-39.4
GCCTAGGAAACTAGGC ((((((....))))))	58.7	-36.2
GCCTATCGAAAGATCGGC (((.(((....))).)))	49	-41.7
GCCTATCGAAAGATGGC (((.(((....))))))	50.9	-30.9
GCCTATCGAAAGATTGGC (((.(((....))).)))	53.4	-35.2
GCCTATGCGAAAGCAGGC (((..(((....))))))	54	-23.1
GCCTCACGAAAGTGTGGC (((.(((....))).)))	63.5	-43.5

Sequence	Tm [1] [°C]	folding enthalpy [2] [kcal/mol]
GCCTCAGAAATGAGGC ((((((....))))))	62.5	-30.8
GCCTCCGAAAGGAAAGGC ((((((....)))..)))	53	-29.6
GCCTCCGAAAGGAGCGGC ((((((....)))..)))	52.3	-15.6
GCCTCCGGAAACAGAGGC (((((.(....).)))))	48.7	-36.5
GCCTCGACGAAAGTCGGC (((..(((....))))))	52.1	-6.95
GCCTCGCGAAAGCGGAGC ((..(((....)))..))	50.9	-13.7
GCCTCGCGAAAGCGGGC (((.(((....))))))	67.7	-16.4
GCCTCGCGAAAGCGTCGC ((..(((....)))..))	43.1	-12.2
GCCTCTCGAAAGAGTGGC (((.(((....))).)))	57.4	-41.8
GCCTCTGCGAAAGCAGGC (((..(((....))))))	50	-8.17
GCCTCTGGAAACAAAGGC ((((.((....)).))))	36.1	-26.1
GCCTCTGGAAACAGAGAC (.(((((....))))).)	40.1	-18.7
GCCTGACGAAAGTCTGGC (((.(((....))).)))	67.5	-37.2
GCCTGAGCGAAAGCTGGC (((..(((....))))))	52.6	-25.7
GCCTGAGGAAACCCAGGC (((((.(....).)))))	53.2	-36.5
GCCTGCACGAAAGTGGGC (((..(((....))))))	47.3	-20.3
GCCTGCGAAAGCACGGGC ((((((....)))..)))	53	-22.4
GCCTGCGAAAGCACTGGC ((((((....)))..)))	49.9	-20
GCCTGCGAAAGCAGAGGC ((((((....)))..)))	60.1	-17.6
GCCTGCGAAAGCAGCGGC ((((((....)))..)))	61.6	-14
GCCTGCGAAAGCATGGC ((((((....))).)))	65.8	-30.8
GCCTGCGAAAGCATGGGC ((((((....)))..)))	56.7	-21.4
GCCTGCGCGAAAGCGGGC (((..(((....))))))	55.5	-15.4

Sequence	Tm [1] [°C]	folding enthalpy [2] [kcal/mol]
GCCTGGCCGAAAGGCGGC (((..(((....))))))	65.3	-18.4
GCCTGGCGAAAGCCACGC ((.((((....)))).))	49	-16.9
GCCTGGCGAAAGCGACGC ((.(.((....)).).))	36	-6.72
GCCTGGCGAAAGCTAAGC ((.(.((....)).).))	36.2	-10.2
GCCTGGCGAAAGCTACGC ((.(.((....)).).))	37.8	-6.66
GCCTGTGGAAACACAGAC (.(((((....))))).)	42.6	-15.8
GCCTTACGAAAGTATGGC (((.(((....))).)))	55.6	-41
GCCTTAGAAATAAGGC ((((((....))))))	52.9	-30.2
GCCTTCCGAAAGGATGGC (((.(((....))).)))	62	-42.1
GCCTTCGAAAGAATGGGC ((((((....)))..)))	42.5	-28.1
GCCTTCGAAAGAATTGGC ((((((....)))..)))	37	-22.9
GCCTTCGCGAAAGCGGGC (((..(((....))))))	55.1	-12.2
GCCTTCGGAAACGAAGAC (.(((((....))))).)	43.3	-18.4
GCCTTGCGAAAGCACCGC ((..(((....)))..))	42.6	-10.6
GCCTTGCGAAAGCAGTGC ((..(((....)))..))	45.1	-11.6
GCCTTGCGAAAGCATCGC ((..(((....)))..))	51	-12.4
GCCTTGCGAAAGCATTGC ((..(((....)))..))	48.2	-11.4
GCCTTGCGAAAGCCAAGC ((.(.((....)).).))	39	-8.85
GCCTTGCGAAAGCCGGGC (((..((....))..)))	55.1	-19.9
GCCTTGCGAAAGCGGGGC (((..((....))..)))	65.2	-33.2
GCCTTTCGAAAGAAGGGC (((.(((....))).)))	53.6	-47.5
GCGAAACCTCGC ((((....))))	49.5	-19.9

Reference: the array DNA melting data of Ke et al. (doi:10.1101/2024.01.08.574731)
